# Source: ChEMBL document CHEMBL1821569, “Synthesis of novel 1,2,5-trisubstituted benzimidazoles as potential antitumor agents” (2011)
# Experiments:
# Format in all cases: functional
# [1] = system: RXF 393; experiment: Antitumor activity against human RXF393 cells after 48 hrs by SRB assay; details: RXF 393, 48 h
# Outline: (§1)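 NCI 60-cell-line secondary screen. Cells were exposed continuously to drug for 48 h at five concentration levels (100, 10, 1.0, 0.1 and 0.01). Growth was estimated by sulforhodamine B protein staining. GI50 is the concentration giving a 50% reduction in net protein increase versus untreated control cells over the incubation. TGI (total growth inhibition) and LC50 (50% cell kill) were also derived.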
# [2] = system: UACC-257; experiment: Antitumor activity against human UACC257 cells after 48 hrs by SRB assay; details: UACC-257, 48 h
# Outline: (§2)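 NCI 60-cell-line secondary screen. Continuous 48 h exposure at five concentration levels. Cell growth estimated by sulforhodamine B protein staining. GI50 taken as the concentration giving 50% reduction in net protein increase relative to untreated control cells over the incubation. TGI (total growth inhibition) and LC50 (50% cell kill) were also derived.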
# [3] = system: BT-549; experiment: Antitumor activity against human BT549 cells after 48 hrs by SRB assay; details: BT-549, 48 h; outline: as §1
# [4] = system: UO-31; experiment: Antitumor activity against human UO31 cells after 48 hrs by SRB assay; details: UO-31, 48 h; outline: as §2
# [5] = system: SK-MEL-2; experiment: Antitumor activity against human SK-MEL-2 cells after 48 hrs by SRB assay; details: SK-MEL-2, 48 h; outline: as §1
# [6] = system: HCC 2998; experiment: Antitumor activity against human HCC2998 cells after 48 hrs by SRB assay; details: HCC 2998, 48 h
# Outline: (§3)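 NCI 60-cell-line secondary screen: continuous drug exposure for 48 h at five concentration levels (100, 10, 1.0, 0.1 and 0.01). Cell growth was estimated by sulforhodamine B (SRB) protein staining. GI50 is the concentration giving a 50% reduction in net protein increase relative to untreated control cells during the incubation. TGI and LC50 were derived from the same data.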
# [7] = system: SN12C; experiment: Antitumor activity against human SN12C cells after 48 hrs by SRB assay; outline: as §1
# [8] = system: LOX IMVI; experiment: Antitumor activity against human LOXIMVI cells after 48 hrs by SRB assay; outline: as §1
# [9] = system: A498; experiment: Antitumor activity against human A498 cells after 48 hrs by SRB assay; details: A498, 48 h; outline: as §1
# [10] = system: SF-539; experiment: Antitumor activity against human SF539 cells after 48 hrs by SRB assay; details: SF-539, 48 h; outline: as §1
# [11] = system: HCT-116; experiment: Antitumor activity against human HCT116 cells after 48 hrs by SRB assay; details: HCT-116, 48 h; outline: as §1
# [12] = system: MDA-MB-435; experiment: Antitumor activity against human MDA-MB-435 cells after 48 hrs by SRB assay; details: MDA-MB-435, 48 h; outline: as §1
# [13] = system: SF-268; experiment: Antitumor activity against human SF268 cells after 48 hrs by SRB assay; details: SF-268, 48 h; outline: as §1
# [14] = system: OVCAR-4; experiment: Antitumor activity against human OVCAR4 cells after 48 hrs by SRB assay; details: OVCAR-4, 48 h; outline: as §1
# [15] = system: SK-MEL-28; experiment: Antitumor activity against human SK-MEL-28 cells after 48 hrs by SRB assay; details: SK-MEL-28, 48 h; outline: as §1
# [16] = system: COLO 205; experiment: Antitumor activity against human COLO205 cells after 48 hrs by SRB assay; details: COLO 205, 48 h; outline: as §1
# [17] = system: HOP-62; experiment: Antitumor activity against human HOP62 cells after 48 hrs by SRB assay; details: HOP-62, 48 h; outline: as §1
# [18] = system: OVCAR-3; experiment: Antitumor activity against human OVCAR3 cells after 48 hrs by SRB assay; details: OVCAR-3, 48 h; outline: as §1
# [19] = system: SK-OV-3; experiment: Antitumor activity against human SKOV3 cells after 48 hrs by SRB assay; details: SK-OV-3, 48 h; outline: as §1
# [20] = system: U-251; experiment: Antitumor activity against human U251 cells after 48 hrs by SRB assay; details: U-251, 48 h; outline: as §2
# [21] = system: OVCAR-8; experiment: Antitumor activity against human OVCAR8 cells after 48 hrs by SRB assay; details: OVCAR-8, 48 h; outline: as §1
# [22] = system: CCRF-CEM; experiment: Antitumor activity against human CCRF-CEM cells after 48 hrs by SRB assay; outline: as §1
# [23] = system: SNB-19; experiment: Antitumor activity against human SNB19 cells after 48 hrs by SRB assay; details: SNB-19, 48 h; outline: as §1
# [24] = system: HL-60(TB); experiment: Antitumor activity against human HL-60(TB) cells after 48 hrs by SRB assay; details: HL-60, 48 h; outline: as §3
# [25] = system: HT-29; experiment: Antitumor activity against human HT-29 cells after 48 hrs by SRB assay; details: HT-29, 48 h; outline: as §1
# [26] = system: NCI-H23; experiment: Antitumor activity against human NCI-H23 cells after 48 hrs by SRB assay; details: NCI-H23, 48 h; outline: as §1
# [27] = system: KM12; experiment: Antitumor activity against human KM12 cells after 48 hrs by SRB assay; details: KM12, 48 h; outline: as §1
# [28] = system: SF-295; experiment: Antitumor activity against human SF295 cells after 48 hrs by SRB assay; details: SF-295, 48 h; outline: as §1
# [29] = system: DU-145; experiment: Antitumor activity against human DU145 cells after 48 hrs by SRB assay; details: DU-145, 48 h; outline: as §1
# [30] = read-out: LC50 (the source's name)
compound,measurement,setting,value
COC(=O)c1ccc2c(c1)nc(-c1ccc(Cl)cc1)n2-c1cc(C(C)(C)C)[nH]n1,GI50,[1],1570 nM
same,TGI,[1],5.77 µM
same,CC50,[1]; [30],569 nM
same,GI50,[2],4.97 µM
same,TGI,[2],22.9 µM
same,CC50,[2]; [30],967 nM
same,GI50,[3],3.35 µM
same,TGI,[3],11.2 µM
same,CC50,[3]; [30],595 nM
same,GI50,[4],3.35 µM
same,TGI,[4],44.1 µM
same,CC50,[4]; [30],> 100 µM
same,GI50,[5],3.89 µM
same,TGI,[5],18.1 µM
same,CC50,[5]; [30],> 100 µM
same,GI50,[6],3.9 µM
same,TGI,[6],19.8 µM
same,CC50,[6]; [30],> 100 µM
same,GI50,[7],4.34 µM
same,TGI,[7],27.7 µM
same,CC50,[7]; [30],> 100 µM
same,GI50,[8],3.7 µM
same,TGI,[8],14.5 µM
same,CC50,[8]; [30],429 nM
same,GI50,[9],2260 nM
same,TGI,[9],9.76 µM
same,CC50,[9]; [30],858 nM
same,GI50,[10],2540 nM
same,TGI,[10],8.95 µM
same,CC50,[10]; [30],521 nM
same,GI50,[11],3.47 µM
same,LC50,[11],563 nM
same,TGI,[11],12.3 µM
same,GI50,[12],1190 nM
same,TGI,[12],5 µM
same,CC50,[12]; [30],505 nM
same,GI50,[13],3.29 µM
same,TGI,[13],17.8 µM
same,CC50,[13]; [30],> 100 µM
same,GI50,[14],3.4 µM
same,TGI,[14],> 100 µM
same,CC50,[14]; [30],> 100 µM
same,GI50,[15],3.38 µM
same,TGI,[15],15.5 µM
same,CC50,[15]; [30],552 nM
same,GI50,[16],2290 nM
same,TGI,[16],6.04 µM
same,CC50,[16]; [30],463 nM
same,GI50,[17],3.41 µM
same,LC50 (concentration giving 50% cell kill),[17],> 100 µM
same,TGI,[17],21 µM
same,GI50,[18],2350 nM
same,TGI,[18],6.13 µM
same,CC50,[18]; [30],915 nM
same,GI50,[19],3.71 µM
same,TGI,[19],31 µM
same,CC50,[19]; [30],> 100 µM
same,GI50,[20],4.13 µM
same,TGI,[20],22.7 µM
same,CC50,[20]; [30],> 100 µM
same,GI50,[21],7.33 µM
same,TGI,[21],58.2 µM
same,CC50,[21]; [30],> 100 µM
same,GI50,[22],4.91 µM
same,TGI,[22],> 100 µM
same,CC50,[22]; [30],> 100 µM
same,GI50,[23],4.31 µM
same,TGI,[23],> 100 µM
same,CC50,[23]; [30],> 100 µM
same,GI50,[24],4.03 µM
same,LC50,[24],> 100 µM
same,TGI,[24],11.2 µM
same,GI50,[25],3.65 µM
same,LC50 (50% cell kill),[25],> 100 µM
same,TGI,[25],15.4 µM
same,GI50,[26],3.42 µM
same,LC50 (50% cell kill),[26],> 100 µM
same,TGI,[26],36 µM
same,GI50,[27],2120 nM
same,TGI,[27],6.07 µM
same,CC50,[27]; [30],> 100 µM
same,GI50,[28],2480 nM
same,TGI,[28],8.98 µM
same,CC50,[28]; [30],> 100 µM
same,GI50,[29],3.7 µM
same,TGI,[29],25.8 µM
same,CC50,[29]; [30],> 100 µM
